Laboratory results as given in ChEMBL document CHEMBL1152579, “Substrate specificity effects of lipoxygenase products and inhibitors on soybean lipoxygenase-1” (Bioorg Med Chem, 2009).
pKi: −log10 of the molar value. Structures can show the parent of a compound that is named as a salt.

Columns and labels:
[1] = target: T1, Seed linoleate 13S-lipoxygenase-1 (Glycine max) (UniProt P08170); experiment: Allosteric inhibition of soybean LO1 assessed as increase in arachidonic acid/linoleic acid ratio at 5 uM by substrate specificity assay
T1 sequence (whole entry): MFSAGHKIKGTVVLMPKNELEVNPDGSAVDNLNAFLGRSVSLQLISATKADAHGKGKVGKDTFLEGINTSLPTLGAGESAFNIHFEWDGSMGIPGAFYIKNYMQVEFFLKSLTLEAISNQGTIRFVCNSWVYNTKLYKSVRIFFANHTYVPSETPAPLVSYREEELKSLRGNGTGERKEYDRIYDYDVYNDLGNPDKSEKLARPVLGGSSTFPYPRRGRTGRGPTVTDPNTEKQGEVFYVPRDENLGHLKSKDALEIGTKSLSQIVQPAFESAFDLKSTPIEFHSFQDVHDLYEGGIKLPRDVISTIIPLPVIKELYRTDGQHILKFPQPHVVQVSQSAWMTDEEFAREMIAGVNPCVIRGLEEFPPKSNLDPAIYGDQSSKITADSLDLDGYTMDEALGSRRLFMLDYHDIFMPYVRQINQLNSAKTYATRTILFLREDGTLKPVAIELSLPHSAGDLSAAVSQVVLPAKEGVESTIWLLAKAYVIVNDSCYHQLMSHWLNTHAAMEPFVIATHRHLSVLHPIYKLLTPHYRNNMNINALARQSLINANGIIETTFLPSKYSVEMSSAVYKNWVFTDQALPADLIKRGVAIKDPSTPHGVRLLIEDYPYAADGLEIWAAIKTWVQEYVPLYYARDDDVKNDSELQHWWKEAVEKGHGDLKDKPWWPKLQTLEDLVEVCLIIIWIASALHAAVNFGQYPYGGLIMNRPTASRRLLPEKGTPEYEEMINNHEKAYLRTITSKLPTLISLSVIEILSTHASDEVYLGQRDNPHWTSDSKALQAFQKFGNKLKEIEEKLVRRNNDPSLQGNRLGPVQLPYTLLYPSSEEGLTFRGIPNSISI

[2] = target: T1, Seed linoleate 13S-lipoxygenase-1 (Glycine max); experiment: Allosteric inhibition of soybean LO1 assessed as increase in arachidonic acid/linoleic acid ratio at 0.5 uM by substrate specificity assay
[3] = target: T1, Seed linoleate 13S-lipoxygenase-1 (Glycine max); experiment: Allosteric inhibition of soybean LO1 assessed as increase in arachidonic acid/linoleic acid ratio at 10 uM by substrate specificity assay
[4] = target: T1, Seed linoleate 13S-lipoxygenase-1 (Glycine max); experiment: Competitive inhibition of soybean LO1 assessed as increase in arachidonic acid/linoleic acid ratio at 5 uM by substrate specificity assay
[5] = target: T1, Seed linoleate 13S-lipoxygenase-1 (Glycine max); experiment: Allosteric inhibition of soybean LO1 assessed as increase in arachidonic acid/linoleic acid ratio at 1 uM by substrate specificity assay
[6] = target: T2, Seed linoleate 13S-lipoxygenase-1 (Glycine max, UniProt P08170); experiment: Binding affinity to soybean LO1
T2 sequence (P08170 whole entry): T1 sequence (whole entry)

[7] = target: T1, Seed linoleate 13S-lipoxygenase-1 (Glycine max); experiment: Allosteric inhibition of soybean LO1 assessed as increase in arachidonic acid/linoleic acid ratio at 1 uM by substrate specificity assay
[8] = target: T1, Seed linoleate 13S-lipoxygenase-1 (Glycine max); experiment: Inhibition of soybean LO1 assessed as increase in non-endogenous arachidonic acid/linoleic acid maximal ratio by substrate specificity assay
Method in brief: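 Inhibitor titrated into competitive substrate-capture reactions: sLO-1 with 1:1 AA:LA at 1 μM total substrate, 100 mM borate pH 9.2, 22 °C. Product ratio was measured by HPLC at each concentration. The change in (kcat/KM)AA/(kcat/KM)LA ratio was plotted against inhibitor concentration and fit to a saturation curve, giving the maximal ratio at saturation.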

[9] = target: T1, Seed linoleate 13S-lipoxygenase-1 (Glycine max); experiment: Mixed-type inhibition of soybean LO1 assessed as increase in arachidonic acid/linoleic acid ratio at 30 uM by substrate specificity assay
[10] = target: T2, Seed linoleate 13S-lipoxygenase-1; experiment: Binding affinity to allosteric site of soybean LO1
[11] = target: T1, Seed linoleate 13S-lipoxygenase-1 (Glycine max); experiment: Mixed-type inhibition of soybean LO1 assessed as increase in arachidonic acid/linoleic acid ratio at 65 uM by substrate specificity assay
[12] = target: T1, Seed linoleate 13S-lipoxygenase-1 (Glycine max); experiment: Mixed-type inhibition of soybean LO1 assessed as increase in arachidonic acid/linoleic acid ratio at 13 uM by substrate specificity assay

| Ratio [1] | Ratio [2] | Ratio [3] | Ratio [4] | Ratio [5] | pKi [6] | Ratio [7] | Ratio [8] | Ratio [9] | pKi [10] | Ratio [11] | Ratio [12] | Compound |
| --- | --- | --- | --- | --- | --- | --- | --- | --- | --- | --- | --- | --- |
| 4.8 | 2.5 | 4.8 | 4.7 | 3.2 | 6.15 | 3.2 | 5.4 |  |  |  |  | CCCCCCCC/C=C\CCCCCCCCOS(=O)(=O)O [OLEYL SULFATE] |
|  |  |  |  |  |  |  | 7.4 | 3 | 3.85 | 4 | 2.3 | CCCCCC/C=C\CCCCCCCCOS(=O)(=O)O |
